Our source for the Ki, Ke and IC50 values is ChEMBL document CHEMBL1133698, “Novel ligands lacking a positive charge for the delta- and mu-opioid receptors” (J Med Chem, 2000).

The target of one test is Mu-type opioid receptor (Rattus norvegicus, UniProt P33535). In words: Binding affinity was determined by displacement of [3H]- DAMGO at Opioid receptor mu 1 in rat brain membrane homogenates. It counts as cell membranes. In short, it runs like this:
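Rat brain membranes, [3H]DAMGO at 0.72 nM, 2 h at 25 °C. Enzyme inhibitor cocktail in buffer (bestatin 100 µM, captopril 1.0 µM, thiorphan 1.0 µM, Leu-Leu 100 µM). IC50 from log dose-displacement curves. Ki by Cheng-Prusoff using Kd 1.3 nM. Mean of three to six determinations ± SEM.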
A general note: Displacement assays read how much labelled ligand stays bound in the presence of the test substance.

The target of test [1] is Delta-type opioid receptor (Rattus norvegicus, UniProt P33533). As to the kind of experiment: Binding affinity was determined by displacement of [3H]- DSLET at Opioid receptor delta 1 in rat brain membrane homogenates. Format: cell membranes. In short, it runs like this:
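Rat brain membranes, [3H]DSLET at 0.78 nM, 2 h at 25 °C, with a peptidase inhibitor cocktail in buffer. Poorly soluble peptides dissolved in DMSO, diluted in buffer, filtered, and concentration set by optical density. IC50 from log dose-displacement curves. Ki by Cheng-Prusoff with Kd 2.6 nM. Mean of three to six determinations ± SEM.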

For test [2], the species on record is Mus musculus. In words: Antagonist activity was determined against the selective delta -agonist DPDPE in the MVD (mouse vas deferens) assay. Format: functional. In short, it runs like this: (§1)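 Mouse vas deferens, electrically evoked contractions. DPDPE IC50 measured with and without a fixed antagonist concentration (50 to 4000 nM). Ke = a/(DR − 1), where DR is the ratio of agonist IC50 values. Mean of three to six determinations ± SEM.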

For test [3], the species on record is Cavia porcellus. In words: (§2) Antagonist activity was determined against the selective delta -agonist TAPP in the GPI (guinea pig ileum) assay. It counts as functional. The method in brief: (§3)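 Guinea pig ileum, electrically evoked contractions. µ-Agonist TAPP IC50 measured with and without antagonist at a fixed 500 nM. Ke = a/(DR − 1) from the IC50 ratio. Mean of three to six determinations ± SEM.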

For test [4], the species on record is Cavia porcellus. The test is described as §2. It counts as functional, organism-based. The method in brief: as §3
The species named for test [5] is Mus musculus. As to the kind of experiment: Antagonist activity was determined against the selective delta -agonist DPDPE by inhibition of electrically evoked contractions of the mouse vas deferens. It counts as functional. In short, it runs like this:
as §1

Where a SMILES comes first, the peptide text is derived from it. Bridges are numbered along the chain shown (N, C = ends). [ ]: non-standard residue; d: D form. 2Nal = N[C@@H](Cc1ccc2ccccc2c1)C(=O)O; Dmt = Cc1cc(O)cc(C)c1C[C@H](N)C(=O)O; dOrn = NCCC[C@@H](N)C(=O)O

Mu-type opioid receptor, sequence (P33535 whole entry, looked up): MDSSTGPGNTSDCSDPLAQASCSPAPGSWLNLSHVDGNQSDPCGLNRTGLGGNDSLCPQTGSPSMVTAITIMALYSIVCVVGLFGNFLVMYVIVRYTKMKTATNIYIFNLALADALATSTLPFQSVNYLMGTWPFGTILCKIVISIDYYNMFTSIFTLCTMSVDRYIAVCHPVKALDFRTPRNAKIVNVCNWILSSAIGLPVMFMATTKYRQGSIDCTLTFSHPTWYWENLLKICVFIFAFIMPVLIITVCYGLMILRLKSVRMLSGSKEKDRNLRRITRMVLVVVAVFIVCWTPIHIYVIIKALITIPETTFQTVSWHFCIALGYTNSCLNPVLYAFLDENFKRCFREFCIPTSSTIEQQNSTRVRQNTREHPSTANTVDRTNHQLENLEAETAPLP
Delta-type opioid receptor, sequence (P33533 whole entry, looked up): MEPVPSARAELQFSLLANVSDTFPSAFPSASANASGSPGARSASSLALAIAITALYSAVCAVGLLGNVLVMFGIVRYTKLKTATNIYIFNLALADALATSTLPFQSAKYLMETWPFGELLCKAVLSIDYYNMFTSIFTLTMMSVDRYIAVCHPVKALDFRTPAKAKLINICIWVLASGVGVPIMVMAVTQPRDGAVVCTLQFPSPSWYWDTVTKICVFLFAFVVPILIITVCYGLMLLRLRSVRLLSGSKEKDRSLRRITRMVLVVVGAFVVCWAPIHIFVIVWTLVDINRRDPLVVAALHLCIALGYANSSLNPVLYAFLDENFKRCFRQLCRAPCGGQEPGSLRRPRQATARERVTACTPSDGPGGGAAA

In general, Ki refers to the equilibrium dissociation constant of an inhibitor or competing ligand from its target. Low readings indicate tighter binding, high ones weaker binding. `Cc1cc(O)cc(C)c1CCC(=O)N[C@@H]1CCCNC(=O)CNC(=O)[C@H]2CCCN2C(=O)[C@H](Cc2ccc3ccccc3c2)NC1=O`: the Ki at Mu-type opioid receptor was 450 nM; in test [1] it was 109 nM. For the same compound, the Ke in the test filed under Mus musculus [2] is 121 nM; in the test filed under Cavia porcellus [3] it was 237 nM.
For `Cc1cc(O)cc(C)c1C[C@H](NC=O)C(=O)N[C@@H]1CCCNC(=O)CNC(=O)[C@H]2CCCN2C(=O)[C@H](Cc2ccc3ccccc3c2)NC1=O`, in that order: 218 nM, 32.8 nM, 16.3 nM and 216 nM.
Turning to `C[C@@H](O)[C@@H]1NC(=O)[C@H](CC2CCCCC2)NC(=O)[C@@H](Cc2c[nH]c3ccccc23)NC(=O)[C@H](Cc2ccccc2)NC(=O)[C@@H]2CCCN2C(=O)[C@H](Cc2ccccc2)NC1=O`, the Ki was more than 10000 nM on Mu-type opioid receptor and 486 nM in test [1]. The Ke in the test filed under Mus musculus [2] was 202 nM.
On the same counts, the results for `C[C@@H](O)[C@@H]1NC(=O)[C@H](Cc2ccc(O)cc2)NC(=O)[C@@H](Cc2c[nH]c3ccccc23)NC(=O)[C@H](Cc2cccc3ccccc23)NC(=O)[C@@H]2CCCN2C(=O)[C@H](Cc2ccccc2)NC1=O` are more than 10000 nM, 152 nM and 128 nM.
For `C[C@@H](O)[C@@H]1NC(=O)[C@H](Cc2ccc(O)cc2)NC(=O)[C@@H](Cc2c[nH]c3ccccc23)NC(=O)[C@H](Cc2ccc3ccccc3c2)NC(=O)[C@@H]2CCCN2C(=O)[C@H](Cc2ccccc2)NC1=O`, in that order: more than 10000 nM, 1070 nM and 2460 nM.
By IC50 is commonly meant the concentration at which inhibition is half-maximal. A higher IC50 goes with a need for much substance. Take `Cc1cc(O)cc(C)c1C[C@H](N)C(=O)N[C@@H]1CCCNC(=O)CNC(=O)[C@H]2CCCN2C(=O)[C@H](Cc2ccc3ccccc3c2)NC1=O` (H-[Dmt][dOrn][2Nal][dP]G; lactam 2-C): the Ki on Mu-type opioid receptor came to 0.476 nM; in test [1], 0.467 nM. This compound also came in with a Ke in the test filed under Mus musculus [2] of 2.13 nM. Also, the IC50 in the test filed under Cavia porcellus [4] was 7.88 nM.
`C[C@@H](O)[C@@H]1NC(=O)[C@H](Cc2ccc(O)cc2)NC(=O)[C@@H](Cc2c[nH]c3ccccc23)NC(=O)[C@H](Cc2ccccc2)NC(=O)[C@@H]2CCCN2C(=O)[C@H](Cc2ccccc2)NC1=O` (cyclo(FPF[dW]YT)): the Ki is more than 10000 nM on Mu-type opioid receptor and 759 nM in test [1]. Further, the Ke in the test listed under Mus musculus [5] stood at 238 nM.
